25 compounds from ChEMBL document CHEMBL1909633, “Pseudoguaianolides and guaianolides from Inula hupehensis as potential anti-inflammatory agents” (J Nat Prod, 2011) can be followed below.

pIC50: −log10 of the molar value.

Data set [1] has as its system RAW264.7. Briefly: Cytotoxicity against mouse RAW264.7 cells after 24 hrs by MTT assay. It is filed as cell-based. The settings on record: raw264.7, 24 h. Put shortly: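 RAW264.7 macrophages, cultured and treated alongside the LPS (1 μg/mL, 24 h) NO assay with sample pretreatment of 30 min; viability read by MTT reduction.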
(In general: Formazan colour is commonly taken as a measure of viable cells.)

The test system of data set [2] is RAW264.7. Nature of the data set: Antiinflammatory action in mouse RAW264.7 cells assessed as inhibition of LPS-induced nitric oxide production treated 30 mins before LPS challenge measured after 24 hrs by griess reaction. Format: functional, cell-based. Put shortly: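 RAW264.7 macrophages seeded at 2 × 10^5 cells/well, pretreated 30 min with samples over 0.1–50.0 μM, then stimulated with LPS 1 μg/mL for 24 h. NO quantified as nitrite in culture supernatant using Griess reagent; IC50 derived.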
(Griess reagent forms a coloured azo dye with nitrite.)

In the case of `C=C1C(=O)O[C@H]2C[C@@H](C)[C@@H]3[C@H](OC)CC(=O)[C@@]3(C)[C@@H](OC(C)=O)[C@H]12`, in the data set with RAW264.7 [1], the Activity entry is recorded as “Non-toxic”. For the same compound, in the data set on RAW264.7 [2], the negative-log IC50 (pIC50) (in general, the IC50 on a negative log10 scale, so that one unit is a factor of ten) is 5.66.
Consider `C[C@@H]1C[C@@H]2OC(=O)[C@@H](C)[C@H]2[C@H](O)[C@]2(C)C(=O)C=C[C@@H]12`, for which, in the data set with RAW264.7 [1], the Activity entry is listed as “Non-toxic”. Further, the pIC50 in the data set on RAW264.7 [2] is 4.98.
With `C=C1C(=O)O[C@@H]2C[C@H](C)[C@@H]3CCC(=O)[C@@]3(C)C[C@H]12` [CONFERTIN], the Activity entry with RAW264.7 [1] is “Non-toxic”. Further, the pIC50 with RAW264.7 [2] was 5.01.
In the same order, the values of `C=C1C(=O)O[C@H]2C=C(C)[C@H]3CC[C@](C)(O)[C@@H]3C[C@H]12` are “Non-toxic” and 5.20.
For `C=C1C(=O)O[C@H]2C[C@@H](C)[C@@H]3CCC(=O)[C@@]3(C)C[C@H]12` [GRAVEOLIDE], in that order: “Non-toxic” and 5.04.
As for `C=C1C(=O)O[C@H]2C[C@@H](C)[C@@H]3[C@@H](OC)CC(=O)[C@@]3(C)[C@@H](OC(C)=O)[C@H]12`, in the data set on RAW264.7 [1], the Activity result is recorded as “Non-toxic”. Further, in the data set on RAW264.7 [2], the negative-log IC50 (pIC50) was 5.82.
For `C=C1C(=O)O[C@H]2C[C@@H](COC(C)=O)[C@@H]3CCC(=O)[C@@]3(C)C[C@H]12`, in that order: “Non-toxic” and 5.18.
For `C[C@@H]1C[C@@H]2OC(=O)[C@H](C)[C@H]2[C@H](O)[C@]2(C)C(=O)CC[C@@H]12`, in that order: “Non-toxic” and 4.70.
On to `C=C1C(=O)O[C@@H]2CC(C)=C3[C@@H](OC(C)=O)C[C@@](C)(O)[C@@H]3C[C@H]12` [INUCHINENOLIDE B], for which the Activity result with RAW264.7 [1] was “Non-toxic”. Also, the pIC50 in the data set with RAW264.7 [2] was 5.00.
`C=C1C(=O)O[C@H]2C[C@@H](C)[C@@H]3C=CC(=O)[C@@]3(C)[C@@H](O)[C@H]12`: the Activity result in the data set on RAW264.7 [1] is reported as “Non-toxic”. Also, in the data set on RAW264.7 [2], the pIC50 is 5.96.
For `C=C1C(=O)O[C@H]2C[C@@H](C)[C@@H]3[C@H](OC)CC(=O)[C@@]3(C)[C@@H](O)[C@H]12`, in that order: “Non-toxic” and 5.29.
For `C=C1C(=O)O[C@H]2C[C@@H](C)[C@@H]3C=CC(=O)[C@@]3(C)C[C@H]12` [AROMATICIN], in that order: “Non-toxic” and 5.09.
For `C=C1C(=O)O[C@H]2C[C@@](C)(O)C3=CC[C@](C)(O)[C@@H]3C[C@H]12` [GUAIANOLIDE], in that order: “Non-toxic” and 4.57.
Take `C=C1C(=O)O[C@H]2C[C@H](C)[C@@H]3C(OC(C)=O)CC(OC(C)=O)[C@@]3(C)[C@@H](O)[C@H]12` (some centres undefined) [INUCHINENOLIDE C]: in the data set on RAW264.7 [1], the Activity entry is “Non-toxic”. Also, the negative logarithm of the IC50 (pIC50) in the data set on RAW264.7 [2] is 6.22.
Take `C=C1C(=O)O[C@H]2CC(=C)[C@H]3CC[C@@](C)(O)[C@@H]3C[C@H]12` [INUVISCOLIDE]: the Activity result in the data set on RAW264.7 [1] is “Non-toxic”. Moreover, the pIC50 with RAW264.7 [2] was 4.66.
In the same order, the values of `C=C1C(=O)O[C@H]2C[C@@H](C)[C@@H]3CCC(=O)[C@@]3(C)[C@@H](O)[C@H]12` [CARPESIOLIN] are “Non-toxic” and 5.08.
For the compound `C=C1C(=O)O[C@H]2C=C(C)[C@H]3CC[C@@](C)(O)[C@@H]3[C@@H](OC(C)=O)[C@H]12`, in the data set with RAW264.7 [1], the Activity entry is given as “Non-toxic”. For the same compound, the pIC50 with RAW264.7 [2] is 4.77.
`C=C1C[C@H]2OC(=O)C(=C)[C@H]2C[C@@H]2[C@@H]1CC[C@@]2(C)O`: the Activity result with RAW264.7 [1] is on record as “Non-toxic”. In addition, the pIC50 with RAW264.7 [2] was 5.10.
In the same order, the values of `C=C1C(=O)O[C@H]2C[C@@H](C)[C@@H]3C=CC(=O)[C@@]3(C)[C@@H](OC(C)=O)[C@H]12` [BIGELOVIN] are “Non-toxic” and 6.05.
For `N=C(N)NN` [PIMAGEDINE], the negative logarithm of the IC50 (pIC50) in the data set with RAW264.7 [2] is 5.10.
On to `C=C1C(=O)O[C@@H]2C[C@H](C)[C@@H]3[C@@H](O)CC(=O)[C@@]3(C)C[C@H]12` [BURRODIN], for which the Activity entry in the data set with RAW264.7 [1] is on record as “Non-toxic”. Besides, the negative logarithm of the IC50 (pIC50) in the data set on RAW264.7 [2] is 5.02.
In the same order, the values of `C=C1C(=O)O[C@H]2C=C(C)[C@@H]3[C@@H]([C@@H](O)[C@H]12)[C@](C)(O)C[C@@H]3OC(C)=O` are “Non-toxic” and 5.04.
For `C=C1C(=O)O[C@H]2C[C@@H](C)[C@@H]3[C@H](OCC)CC(=O)[C@@]3(C)[C@@H](O)[C@H]12`, in that order: “Non-toxic” and 5.42.
In the same order, the values of `C=C1C(=O)O[C@H]2C[C@@H](C)[C@@H]3CCC(=O)[C@@]3(C)[C@@H](OC(C)=O)[C@H]12` [ERGOLIDE] are “Non-toxic” and 5.41.
Take `C=C1C(=O)O[C@H]2[C@H]1[C@@H](O)C[C@@H](C)[C@@H]1C=CC(=O)[C@]12C`: in the data set with RAW264.7 [1], the Activity entry is listed as “Non-toxic”. The pIC50 in the data set on RAW264.7 [2] is 5.46.
